Experimental data taken from ChEMBL document CHEMBL4368928, “New hybrid trifluoromethylquinolines as antiplasmodium agents” (Bioorg Med Chem, 2019).

Experiments:
[1] = Selectivity index, ratio of EC50 for African green monkey BGM cells to IC50 for chloroquine-resistant mefloquine-sensitive Plasmodium falciparum W2 ring stage form infected in human erythrocytes; assay type: toxicity, cell-based; conditions: read-out: Selectivity Index
Procedure, shortened: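 SI = BGM EC50 / W2 IC50. BGM cells seeded at 5 × 10^3/well, adhered 18 h, exposed 24 h at 37 °C, 5% CO2 to 200–25 µg/mL (20 mg/mL DMSO stock). MTT added 3 h, formazan in DMSO, OD 570/630 nm; viability as % untreated. W2 IC50 from HRPII ELISA on synchronized rings.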

[2] = Cytotoxicity in African green monkey BGM cells assessed as reduction in cell viability incubated for 24 hrs by MTT assay; assay type: cell-based; conditions: Chlorocebus aethiops
Procedure, shortened: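 BGM monkey kidney cells kept in RPMI 1640 with 10% heat-inactivated fetal serum at 37 °C, 5% CO2. Seeded at 5 × 10^3 cells/well and allowed to adhere 18 h. Exposed 24 h to 200–25 μg/mL from a 20 mg/mL DMSO stock. MTT added for 3 h, formazan dissolved in DMSO, OD read at 570/630 nm. Viability as % of untreated control; EC50 derived from this.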

Plasmodium falciparum = assay: Antimalarial activity against chloroquine-resistant and mefloquine-sensitive Plasmodium falciparum W2 ring stage form infected in human erythrocytes by spectrophotometric analysis; assay type: functional, organism-based
Procedure, shortened: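 W2 clone grown in A+ human erythrocytes in RPMI 1640 with 1% Albumax II. Sorbitol-synchronized rings at 1.5% hematocrit and 0.05% parasitemia; compounds from 10 mg/mL DMSO stock, final 0.02% DMSO; triplicate per dose. Growth read by anti-HRPII ELISA (TMB, A450) versus drug-free cultures; IC50 from sigmoid dose-response fits.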

Plasmodium berghei [3] = assay: Antimalarial activity against Plasmodium berghei NK65 infected in mouse assessed as reduction in parasite growth at 50 mg/kg, po administered daily for 3 consecutive days and measured on day 5 post parasite inoculation relative to control; assay type: functional; design: scale not given: the % may be the effect or the level left
Procedure, shortened: (§1)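 Suppressive test: mice inoculated i.p. with 1 × 10^5 P. berghei NK65-infected erythrocytes, randomized about 24 h later to groups of five. Dosed orally once daily for three consecutive days, freshly diluted in 3% DMSO in RPMI; vehicle controls included. Parasitemia was read on days 5, 7 and 9 from Giemsa-stained, methanol-fixed tail-blood thin smears at 1000X. Inhibition is given relative to untreated mice, taken as 100% growth.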

Plasmodium berghei [4] = assay: Antimalarial activity against Plasmodium berghei NK65 infected in mouse assessed as parasite survival at 50 mg/kg, po administered daily for 3 consecutive days (reference value: 13+/- 3 days); assay type: functional
Procedure, shortened: (§2)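 P. berghei NK65 (weekly blood passage); mice infected i.p. with 1 × 10^5 infected erythrocytes, grouped five per cage about 24 h later. Dosed orally once daily for three days in 3% DMSO/RPMI: test compounds at 50 mg/kg, CQ and MQ at 20 mg/kg, vehicle controls. Tail-blood Giemsa thin smears on days 5, 7 and 9; survival recorded in days.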

Plasmodium berghei [5] = assay: Antimalarial activity against Plasmodium berghei NK65 infected in mouse assessed as reduction in parasite growth at 50 mg/kg, po administered daily for 3 consecutive days and measured on day 9 post parasite inoculation relative to control; assay type: functional; design: scale not given: the % may be the effect or the level left; procedure, shortened: as §1
Plasmodium berghei [6] = assay: Antimalarial activity against Plasmodium berghei NK65 infected in mouse assessed as reduction in parasite growth at 50 mg/kg, po administered daily for 3 consecutive days and measured on day 7 post parasite inoculation relative to control; assay type: functional; design: scale not given: the % may be the effect or the level left; procedure, shortened: as §1
Plasmodium berghei [7] = assay: Antimalarial activity against Plasmodium berghei NK65 infected in mouse assessed as parasite survival at 20 mg/kg, po administered daily for 3 consecutive days (reference value: 13+/- 3 days); assay type: functional; procedure, shortened: as §2
Plasmodium berghei [8] = assay: Antimalarial activity against Plasmodium berghei NK65 infected in mouse assessed as reduction in parasite growth at 20 mg/kg, po administered daily for 3 consecutive days and measured on day 9 post parasite inoculation relative to control; assay type: functional; design: scale not given: the % may be the effect or the level left; procedure, shortened: as §1
Plasmodium berghei [9] = assay: Antimalarial activity against Plasmodium berghei NK65 infected in mouse assessed as reduction in parasite growth at 20 mg/kg, po administered daily for 3 consecutive days and measured on day 7 post parasite inoculation relative to control; assay type: functional; design: scale not given: the % may be the effect or the level left; procedure, shortened: as §1
Plasmodium berghei [10] = assay: Antimalarial activity against Plasmodium berghei NK65 infected in mouse assessed as reduction in parasite growth at 20 mg/kg, po administered daily for 3 consecutive days and measured on day 5 post parasite inoculation relative to control; assay type: functional; design: scale not given: the % may be the effect or the level left; procedure, shortened: as §1

Row | SMILES | selectivity ratio [1] | EC50 [2] | IC50 (Plasmodium falciparum) | Activity (Plasmodium berghei [3]) | Survival (Plasmodium berghei [4]) | Activity (Plasmodium berghei [5]) | Activity (Plasmodium berghei [6]) | Survival (Plasmodium berghei [7]) | Activity (Plasmodium berghei [8]) | Activity (Plasmodium berghei [9]) | Activity (Plasmodium berghei [10])
1 | FC(F)(F)c1cc(Nc2ccccc2C(F)(F)F)c2cccc(C(F)(F)F)c2n1 | < 0.57 | < 18.9 µM | 33 µM | – | – | – | – | – | – | – | –
2 | FC(F)(F)c1cc(Nc2ccc3ccccc3c2)c2cccc(C(F)(F)F)c2n1 | 1.2 | 12.3 µM | 9.6 µM | – | – | – | – | – | – | – | –
3 | FC(F)(F)c1cc(Nc2ccncc2)c2cccc(C(F)(F)F)c2n1 | > 66.7 | > 560 µM | 8.4 µM | 25% | 15 days | 11% | 42% | – | – | – | –
4 | Cc1nnc(Nc2cc(C(F)(F)F)nc3c(C(F)(F)F)cccc23)s1 | 0.8 | 1.5 µM | 1.8 µM | – | – | – | – | – | – | – | –
5 | Oc1ccc(Nc2cc(C(F)(F)F)nc3c(C(F)(F)F)cccc23)cc1 | < 27.9 | 672 µM | 24.1 µM | – | – | – | – | – | – | – | –
6 | FC(F)(F)c1cc(Nc2ccccn2)c2cccc(C(F)(F)F)c2n1 | < 2.29 | < 44.8 µM | 19.6 µM | – | – | – | – | – | – | – | –
7 | FC(F)(F)c1cc(N2CCOCC2)c2cccc(C(F)(F)F)c2n1 | < 11.7 | 1680 µM | > 143 µM | – | – | – | – | – | – | – | –
8 | Fc1ccc(Nc2cc(C(F)(F)F)nc3c(C(F)(F)F)cccc23)cc1 | < 2.67 | < 42.8 µM | 16 µM | – | – | – | – | – | – | – | –
9 | FC(F)(F)c1cc(Nc2ccccc2)c2cccc(C(F)(F)F)c2n1 | < 0.83 | < 22.5 µM | 28 µM | – | – | – | – | – | – | – | –
10 | FC(F)(F)c1cc(Nc2ncccn2)c2cccc(C(F)(F)F)c2n1 | > 66.5 | > 559 µM | 8.4 µM | 61% | 13 days | 31% | 35% | – | – | – | –
11 | FC(F)(F)c1cc(NC2CCCCC2)c2cccc(C(F)(F)F)c2n1 | 11.5 | 127 µM | 11 µM | – | – | – | – | – | – | – | –
12 | FC(F)(F)c1cc(N2CCNCC2)c2cccc(C(F)(F)F)c2n1 | 0.5 | 17.2 µM | 31.5 µM | – | – | – | – | – | – | – | –
13 | Cc1nnc(Nc2cc(C(F)(F)F)nc3c(C(F)(F)F)cccc23)[nH]1 | 132 | 11 µM | 0.083 µM | 66% | 19 days | 23% | 30% | – | – | – | –
14 | Clc1ccc2c(Nc3ccncc3)ccnc2c1 | 67 | 784 µM | 11.7 µM | – | – | – | – | – | – | – | –
15 | FC(F)(F)c1cc(Nc2nnc[nH]2)c2cccc(C(F)(F)F)c2n1 | < 8 | < 23.1 µM | 2.9 µM | – | – | – | – | – | – | – | –
16 | COc1ccc(Nc2cc(C(F)(F)F)nc3c(C(F)(F)F)cccc23)cc1OC | 27 | 130 µM | 4.8 µM | – | – | – | – | – | – | – | –
17 | FC(F)(F)c1cc(Nc2nnc(C(F)(F)F)[nH]2)c2cccc(C(F)(F)F)c2n1 | 7.3 | 84.2 µM | 11.5 µM | – | – | – | – | – | – | – | –
18 | O[C@@H](c1cc(C(F)(F)F)nc2c(C(F)(F)F)cccc12)[C@H]1CCCCN1 (relative stereo) [(S,R)-MEFLOQUINE] | 789 | 15 µM | 0.019 µM | – | – | – | – | >30 days | 99% | 98% | 98%
19 | CCN(CC)CCCC(C)Nc1ccnc2cc(Cl)ccc12 (stereo not given) [CHLOROQUINE] | – | 907 µM | – | – | – | – | – | 24 days | 84% | 99% | 99%
